Data from ChEMBL document CHEMBL3421570, “Combinatorial Libraries As a Tool for the Discovery of Novel, Broad-Spectrum Antibacterial Agents Targeting the ESKAPE Pathogens” (J Med Chem, 2015).
Calls of active or inactive are those of the source. No cut-off for these calls is given here.

Legend:
Enterobacter cloacae [1] = test: Antimicrobial activity against Enterobacter cloacae assessed as inhibition of microbial growth at 45 uM after 24 hrs; format: functional, organism-based
In short: (§1)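 Broth microdilution single-concentration read: overnight cultures diluted 1:1000, compound in DMF (≤2.0%) added, 37°C for 24 h, growth inhibition scored visually by lack of turbidity; triplicate. Gram-positives grown in TSB, Gram-negatives in LB.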

Pseudomonas aeruginosa [2] = test: Antimicrobial activity against Pseudomonas aeruginosa assessed as inhibition of microbial growth at 45 uM after 24 hrs; format: functional, organism-based; in short: as §1
Klebsiella pneumoniae [3] = test: Antimicrobial activity against Klebsiella pneumoniae assessed as inhibition of microbial growth at 45 uM after 24 hrs; format: functional, organism-based; in short: as §1
Acinetobacter baumannii [4] = test: Antimicrobial activity against Acinetobacter baumannii assessed as inhibition of microbial growth at 45 uM after 24 hrs; format: functional, organism-based; in short: as §1
Enterococcus faecium [5] = test: Antimicrobial activity against Enterococcus faecium assessed as inhibition of microbial growth at 45 uM after 24 hrs; format: functional, organism-based; in short: as §1
Staphylococcus aureus [6] = test: Antimicrobial activity against Staphylococcus aureus assessed as inhibition of microbial growth at 45 uM after 24 hrs; format: functional, organism-based; in short: as §1
Enterococcus faecium [7] = test: Antimicrobial activity against Enterococcus faecium assessed as inhibition of microbial growth after 24 hrs; format: functional
In short: (§2)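 Broth microdilution against multidrug-resistant clinical ESKAPE isolates. Overnight cultures (TSB for Gram-positives, LB for Gram-negatives) diluted 1:1000 in fresh medium, compound in DMF (≤2.0% DMF) added at decreasing concentrations, 37°C.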

Acinetobacter baumannii [8] = test: Antimicrobial activity against Acinetobacter baumannii assessed as inhibition of microbial growth after 24 hrs; format: functional; in short: as §2
Staphylococcus aureus [9] = test: Antimicrobial activity against Staphylococcus aureus assessed as inhibition of microbial growth after 24 hrs; format: functional; in short: as §2
Enterobacter cloacae [10] = test: Antimicrobial activity against Enterobacter cloacae assessed as inhibition of microbial growth after 24 hrs; format: functional; in short: as §2
Pseudomonas aeruginosa [11] = test: Antimicrobial activity against Pseudomonas aeruginosa assessed as inhibition of microbial growth after 24 hrs; format: functional; in short: as §2
Klebsiella pneumoniae [12] = test: Antimicrobial activity against Klebsiella pneumoniae assessed as inhibition of microbial growth after 24 hrs; format: functional; in short: as §2

Row | SMILES | growth inhibition (GI) (Enterobacter cloacae [1]) | growth inhibition (GI) (Pseudomonas aeruginosa [2]) | growth inhibition (GI) (Klebsiella pneumoniae [3]) | growth inhibition (GI) (Acinetobacter baumannii [4]) | growth inhibition (GI) (Enterococcus faecium [5]) | growth inhibition (GI) (Staphylococcus aureus [6]) | MIC (Enterococcus faecium [7]) | MIC (Acinetobacter baumannii [8]) | MIC (Staphylococcus aureus [9]) | MIC (Enterobacter cloacae [10]) | MIC (Pseudomonas aeruginosa [11]) | MIC (Klebsiella pneumoniae [12])
1 | N=C1NC[C@H](CCCCN2C[C@H](CC3CCCCC3)N(CCCCC3CCCCC3)C2=N)N1CCCCC1CCCCC1 | Active | Active | Active | Active | Active | Active |  |  |  |  |  | 
2 | CCCCCCCN1C(=N)N(CCCC[C@H]2CNC(=N)N2CCC23CC4CC(CC(C4)C2)C3)C[C@@H]1CC1CCCCC1 | Active | Active | Active | Active | Active | Active |  |  |  |  |  | 
3 | CCCC[C@H]1CN(CCCC[C@H]2CNC(=N)N2CCC23CC4CC(CC(C4)C2)C3)C(=N)N1CCc1ccc(-c2ccccc2)cc1 | Active | Active | Active | Active | Active | Active |  |  |  |  |  | 
4 | CCCCCCCN1C(=N)N(CCCC[C@H]2CNC(=N)N2CCCCC2CCCCC2)C[C@@H]1CCCC | Active | Active | Active | Active | Active | Active |  |  |  |  |  | 
5 | N=C1NC[C@H](CCCCN2C[C@H](CC3CCCCC3)N(CCc3ccc(-c4ccccc4)cc3)C2=N)N1CCC12CC3CC(CC(C3)C1)C2 | Active | Active | Active | Active | Active | Active |  |  |  |  |  | 
6 | N=C1NC[C@H](CCCCN2C[C@H](CC3CCCCC3)N(CCc3ccc(-c4ccccc4)cc3)C2=N)N1CCc1cccc(C(F)(F)F)c1 | Active | Active | Active | Active | Active | Active |  |  |  |  |  | 
7 | N=C1NC[C@H](CCCCN2C[C@@H](Cc3cccc4ccccc34)N(CCCCC3CCCCC3)C2=N)N1CCc1cccc(C(F)(F)F)c1 | Active | Active | Active | Active | Active | Active |  |  |  |  |  | 
8 | CCCC[C@H]1CN(CCCC[C@H]2CNC(=N)N2CCCCC2CCCCC2)C(=N)N1CCc1ccc(-c2ccccc2)cc1 | Active | Active | Active | Active | Active | Active |  |  |  |  |  | 
9 | CCCCCCCN1C(=N)N(CCCC[C@H]2CNC(=N)N2CCc2cccc(C(F)(F)F)c2)C[C@H]1Cc1cccc2ccccc12 | Active | Active | Active | Active | Active | Active |  |  |  |  |  | 
10 | CCCC[C@H]1CN(CCCC[C@H]2CNC(=N)N2CCC23CC4CC(CC(C4)C2)C3)C(=N)N1CCCCC1CCCCC1 | Active | Active | Active | Active | Active | Active |  |  |  |  |  | 
11 | CCCCCCCN1C(=N)N(CCCC[C@H]2CNC(=N)N2CCCCC2CCCCC2)C[C@H]1Cc1cccc2ccccc12 | Active | Active | Active | Active | Active | Active |  |  |  |  |  | 
12 | CCC[C@@H]1CN(CCCC[C@H]2CNC(=N)N2CC2CCC(C)CC2)C(=N)N1CC(C)CC (stereo not given in full) |  |  |  |  |  |  | inactive | inactive | inactive | inactive | inactive | inactive
13 | Cc1cccc(CCN2CCN(CCCC[C@H]3CNC(=N)N3CC3CCC(C)CC3)C2=N)c1 (stereo not given in full) |  |  |  |  |  |  | inactive | inactive | inactive | inactive | inactive | inactive
14 | N=C1NCCN1CCCC[C@H]1CNC(=N)N1CC1CCCCC1 |  |  |  |  |  |  | inactive | inactive | inactive | inactive | inactive | inactive
15 | CCC[C@@H]1CN(CCCC[C@H]2CNC(=N)N2CC2CCCCC2)C(=N)N1CC(C)CC (stereo not given in full) |  |  |  |  |  |  | inactive | inactive | inactive | inactive | inactive | inactive
16 | N=C1NC[C@H](CCCCN2C[C@H](CC3CCCCC3)N(CCCCC3CCCCC3)C2=N)N1CCC12CC3CC(CC(C3)C1)C2 | Active | Active | Active | Active | Active | Active |  |  |  |  |  | 
17 | CCCCCCCN1C(=N)NC[C@@H]1CCCCN1CCN(CCc2cccc(C)c2)C1=N |  |  |  |  |  |  | inactive | inactive | inactive | inactive | inactive | inactive
18 | CCCCCCCN1C(=N)NC[C@@H]1CCCCN1CCNC1=N |  |  |  |  |  |  | inactive | inactive | inactive | inactive | inactive | inactive
19 | CCCCCCCN1C(=N)NC[C@@H]1CCCCN1C[C@H]([C@@H](C)CC)NC1=N |  |  |  |  |  |  | inactive | inactive | inactive | inactive | inactive | inactive
20 | CCCC[C@H]1CN(CCCC[C@H]2CNC(=N)N2CCc2cccc(C(F)(F)F)c2)C(=N)N1CCc1ccc(-c2ccccc2)cc1 | Active | Active | Active | Active | Active | Active |  |  |  |  |  | 
21 | N=C1NC[C@H](CCCCN2C[C@@H](Cc3cccc4ccccc34)N(CCCCC3CCCCC3)C2=N)N1CCCCC1CCCCC1 | Active | Active | Active | Active | Active | Active |  |  |  |  |  | 
22 | CC[C@H](C)[C@H]1CN(CCCC[C@H]2CNC(=N)N2CC2CCCCC2)C(=N)N1 |  |  |  |  |  |  | inactive | inactive | inactive | inactive | inactive | inactive
23 | N=C1NC[C@H](CCCCN2C[C@@H](Cc3cccc4ccccc34)N(CCc3ccc(-c4ccccc4)cc3)C2=N)N1CCc1cccc(C(F)(F)F)c1 | Active | Active | Active | Active | Active | Active |  |  |  |  |  | 
24 | N=C1NC[C@H](CCCCN2C[C@H](CC3CCCCC3)N(CCCCC3CCCCC3)C2=N)N1CCc1cccc(C(F)(F)F)c1 | Active | Active | Active | Active | Active | Active |  |  |  |  |  | 
25 | CCC[C@@H]1CN(CCCC[C@H]2CNC(=N)N2CC2CCC(C)CC2)C(=N)N1CCc1cccc(C)c1 (stereo not given in full) |  |  |  |  |  |  | inactive | inactive | inactive | inactive | inactive | inactive
26 | Cc1cccc(CCN2CCN(CCCC[C@H]3CNC(=N)N3CC3CCCCC3)C2=N)c1 |  |  |  |  |  |  | inactive | inactive | inactive | inactive | inactive | inactive
27 | CCCCCCCN1C(=N)NC[C@@H]1CCCCN1CCN(CC(C)CC)C1=N (stereo not given in full) |  |  |  |  |  |  | inactive | inactive | inactive | inactive | inactive | inactive
28 | CCCC[C@H]1CN(CCCC[C@H]2CNC(=N)N2CCCCC2CCCCC2)C(=N)N1CCCCC1CCCCC1 | Active | Active | Active | Active | Active | Active |  |  |  |  |  | 
29 | N=C1NC[C@H](CCCCN2C[C@@H](Cc3cccc4ccccc34)N(CCCCC3CCCCC3)C2=N)N1CCC12CC3CC(CC(C3)C1)C2 | inactive | inactive | inactive | inactive | inactive | inactive |  |  |  |  |  | 
30 | CCCCCCCN1C(=N)NC[C@@H]1CCCCN1C[C@@H](CCC)N(CC(C)CC)C1=N (stereo not given in full) |  |  |  |  |  |  | inactive | inactive | inactive | inactive | inactive | inactive
